Measured values: PubChem BioAssay
The source made the active and inactive calls. Unless noted, no stated cut-off is given here; in the data, active means inhibition above about 30%; inactive means the rest.

Columns and labels:
[1] = reduced viability of SK-BR-3 breast cancer cells – cell-based, 24 h, human, pilot screen (AID 572;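 active means viability at or below 10% of carrier control in both of two separate runs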;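 further: compound exposure lasted between 18 and 24 h rather than exactly 24 h; 100% = carrier-treated control wells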); details: SK-BR-3 viability, CellTiter-Glo luminescence, at 10 µM, stronger effect = lower value
[2] = HUVEC growth inhibition – cell-based, human, primary screen (AID 575;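 active means viability at or below 30% in both replicate assays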;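 further: 100% = median of untreated cell wells with 0.1% DMSO on each plate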); details: HUVEC proliferation, CellTiter-Glo luminescence, 72 h; at 10 µM; stronger effect = lower value
How it was run: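 Assay system: Primary human umbilical vein endothelial cells | Quantity: 1250 cells per well | Medium: Supplemented EBM, 2% fetal bovine serum | Detection: CellTiter-Glo luminescence measuring cellular ATP | Read-out: % viability vs DMSO wells | Plate: Collagen-coated 384-well format | Times: 72 h exposure, 37 °C, 5% CO2, 30 min RT equilibration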

[3] = H69AR cell proliferation blockers – human, duplicate replicates, primary screen (AID 580;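 active means viability at or under a set limit in both replicates, limit being median viability minus 3 SD, cut at about 48% in these data, passing the limit was not always enough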;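 further: 100% = mean luminescence of untreated wells and 0% = no signal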); details: H69AR lung tumor cells viability, ATP luminescence, 72 h; at 10 µM; stronger effect = lower value
[4] = MRP1 drug-resistance reversers in H69AR cells – cell-based, doxorubicin co-treatment, pilot screen (AID 601;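 active means viability loss from added drug above about 55%, and viability with drug at most 40%, in both replicates, limit read from the data, passing the limit was not always enough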); details: CellTiter-Glo, 72 h, at 10 µM; for differential viability (reversal): stronger effect = higher value
[5] = yeast transport mutant growth inhibition pilot in 384-well plates, post-Golgi transport modulator project (AID 636; in the data active means inhibition above about 31%); details: absorbance 615 nm, about 18 h, stronger effect = higher value
[6] = growth suppression of yeast trafficking mutant, preliminary HTS, modulators of trafficking downstream of Golgi apparatus project, 1536-format plate, OD 615 nm (AID 637); details: yeast transport mutant growth, absorbance 615 nm, 18 h; stronger effect = higher value
[7] = H69AR cells + 2 uM doxorubicin, measured here: viability with 2 uM doxorubicin, stronger effect = lower value
[8] = H69AR cells, compound alone cytotoxicity

| SMILES | viability [1] | viability [2] | viability [3] | differential viability (reversal) ([4]; H69AR cells + 2 uM doxorubicin) | viability [4, 7] [%] | viability [4, 8] [%] | inhibition [5] | inhibition [6] |
| --- | --- | --- | --- | --- | --- | --- | --- | --- |
| N#Cc1c(N)oc(-c2cccs2)c1-c1cccs1 | 107% (inactive) | 107% (inactive) | 95% (inactive) | 1.77% (inactive) | 93.2 | 95 | -6.93% (inactive) | -3.82% (inactive) |
| CC1Oc2ccccc2N(Cc2ccccc2Cl)C1=O (stereo unspecified) | 77% (inactive) | 110% (inactive) | 89.1% (inactive) | 11.3% (inactive) | 77.8 | 89.1 | -5.34% (inactive) | 2% (inactive) |
| CCOc1ccccc1-n1c(SCC(=O)NC2CCCC2)nnc1-c1ccoc1C | 77% (inactive) | 97% (inactive) | 93% (inactive) | 1.66% (inactive) | 91.3 | 93 | 0.91% (inactive) | -4.92% (inactive) |
| COc1ccc(NC(=O)CSc2nc3c(c(=O)n2-c2ccc(F)cc2)SCC3)c(OC)c1 | 89% (inactive) | 91.1% (inactive) | 90.7% (inactive) | 13.1% (inactive) | 77.5 | 90.7 | -6.71% (inactive) | 3.87% (inactive) |
| CCc1ccccc1NC(=O)c1ccoc1C | 102% (inactive) | 107% (inactive) | 101% (inactive) | 10.8% (inactive) | 90.2 | 101 | 1.78% (inactive) | 4.19% (inactive) |
| Cc1cc(C)nc(N(C#N)CC(=O)N2CCC(C(N)=O)CC2)n1 | 104% (inactive) | 85.9% (inactive) | 98.6% (inactive) | 4.1% (inactive) | 94.5 | 98.6 | -7.95% (inactive) | 1.45% (inactive) |
| Nc1cc(N)nc(SCc2ccccc2)n1 | 94% (inactive) | 90.8% (inactive) | 85.6% (inactive) | -6.86% (inactive) | 92.4 | 85.6 | -0.68% (inactive) | 9.27% (inactive) |
| CN(C)CCC=C1c2ccccc2CCc2ccccc21 | 95% (inactive) | 60.6% (inactive) | 82.3% (inactive) | 8.06% (inactive) | 74.3 | 82.3 | -3.12% (inactive) | -1.67% (inactive) |
| Cc1cccc(NC(=O)CC2CCC2)c1 | 87% (inactive) | 102% (inactive) | 99.8% (inactive) | -2.9% (inactive) | 103 | 99.8 | -5.75% (inactive) | 4.55% (inactive) |
| CCCNS(=O)(=O)c1ccc(OCC(=O)Nc2ccccc2F)cc1 | 96.5% (inactive) | 90.3% (inactive) | 87.3% (inactive) | 8.17% (inactive) | 79.1 | 87.3 | -4.21% (inactive) | -0.81% (inactive) |
| COc1ccc(NS(=O)(=O)c2ccc(N)cc2)nn1 | 91% (inactive) | 100% (inactive) | 104% (inactive) | 8.44% (inactive) | 95.3 | 104 | -0.78% (inactive) | 0% (inactive) |
| CCOC(=O)Cn1nnnc1CN(Cc1ccc(OC)cc1)Cc1cc2cc(C)ccc2[nH]c1=O | 101% (inactive) | 101% (inactive) | 94.3% (inactive) | -0.605% (inactive) | 94.9 | 94.3 | -1.33% (inactive) | 4.55% (inactive) |
| CC1(C)CC(=O)C2=C(C1)NC(=O)CC2C(=O)NCc1ccc(F)cc1 (stereo unspecified) | 106% (inactive) | 110% (inactive) | 111% (inactive) | 15.3% (inactive) | 95.5 | 111 | -4.05% (inactive) | 1.64% (inactive) |
| CC(C)(C)NC(=O)CN(C(=O)C1CSC(=O)C1)c1ccc2c(c1)OCCO2 (stereo unspecified) | 92% (inactive) | 112% (inactive) | 91.5% (inactive) | -1.13% (inactive) | 92.6 | 91.5 | 0.95% (inactive) | -4.55% (inactive) |
| CCOC(=O)c1sc(NC(=O)CSc2nnc(-c3ccc(OC)cc3)n2CCOC)nc1C | 99% (inactive) | 97.2% (inactive) | 101% (inactive) | 21.8% (inactive) | 79.6 | 101 | -4.94% (inactive) | 1.31% (inactive) |
| Cc1ccc(S(=O)(=O)NCC(c2cccnc2)N(C)C)cc1 (stereo unspecified) | 96% (inactive) | 109% (inactive) | 95.1% (inactive) | -8.1% (inactive) | 103 | 95.1 | -5.75% (inactive) | 1.82% (inactive) |
| CC(C)OC(=O)CCCCCN1C(=O)CSC1=S | 108% (inactive) | 86.7% (inactive) | 68.2% (inactive) | -7.49% (inactive) | 75.7 | 68.2 | -0.67% (inactive) | -6.13% (inactive) |
| CC(C)(C)NCC(O)COc1cccc2c1C[C@H](O)[C@H](O)C2 (stereo partly specified) | 82% (inactive) | 85.3% (inactive) | 97.1% (inactive) | 4.26% (inactive) | 92.8 | 97.1 | 2.86% (inactive) | 1.83% (inactive) |
| CCCCN1C(=O)C2C(C(=O)Nc3cccc(OC)c3)C3C=CC2(O3)C1C(=O)NC1CCCCC1C (stereo unspecified) | 101% (inactive) | 82.7% (inactive) | 82.1% (inactive) | 3.86% (inactive) | 78.2 | 82.1 | -2.86% (inactive) | -3.11% (inactive) |
| Cc1nc2ccc(S(=O)(=O)NCC(=O)N(C)Cc3ccco3)cc2s1 | 109% (inactive) | 95.6% (inactive) | 91.6% (inactive) | 9.31% (inactive) | 82.3 | 91.6 | -0.91% (inactive) | 3.93% (inactive) |
| CCOC(=O)c1oc2cc(OCC(N)=O)ccc2c(=O)c1-c1ccc(OC)c(OC)c1 | 65% (inactive) | 88.1% (inactive) | 99% (inactive) | -2.63% (inactive) | 102 | 99 | -7.67% (inactive) | -0.55% (inactive) |
| Cc1cccc(C)c1-n1nnnc1SCSc1nnnn1-c1c(C)cccc1C | 92% (inactive) | 66.8% (inactive) | 72.1% (inactive) | -1.23% (inactive) | 73.3 | 72.1 | -7.81% (inactive) | -0.73% (inactive) |
| CCOC(=O)CNC(=O)CSc1nc(N(C)C)nc(N2CCOCC2)n1 | 88% (inactive) | 98.1% (inactive) | 89.2% (inactive) | 2.04% (inactive) | 87.1 | 89.2 | -9.86% (inactive) | 6.45% (inactive) |
| COc1ccc(CCN(Cc2cc3cccc(C)c3[nH]c2=O)C(=O)N2CCCC2)cc1OC | 106% (inactive) | 104% (inactive) | 98.8% (inactive) | 1.51% (inactive) | 97.3 | 98.8 | -2.6% (inactive) | -0.36% (inactive) |
| Cc1c(NC(=O)CCc2ccc(S(=O)(=O)N3CCOCC3)cc2)c(=O)n(-c2ccccc2)n1C | 93% (inactive) | 109% (inactive) | 100% (inactive) | 10.3% (inactive) | 89.8 | 100 | -3.77% (inactive) | -8.2% (inactive) |
| COc1ccc(-c2nc(C)sc2CC(=O)O)cc1 | 100% (inactive) | 103% (inactive) | 95.8% (inactive) | 2.46% (inactive) | 93.3 | 95.8 | -2.21% (inactive) | 1.31% (inactive) |
| COc1ccc(CNc2nc3nc(C)c(Cl)c(C)n3n2)cc1OC | 97% (inactive) | 104% (inactive) | 92.6% (inactive) | 3.22% (inactive) | 89.4 | 92.6 | -6.35% (inactive) | -6.73% (inactive) |
